According to ChEMBL document CHEMBL4477235, “Evolution of a Novel, Orally Bioavailable Series of PI3Kδ Inhibitors from an Inhaled Lead for the Treatment of Respiratory Disease” (J Med Chem, 2016):

Assays:
Homo sapiens [1] = species on record: Homo sapiens; assay: Selectivity ratio of IC50 for PI3Kalpha (unknown origin) to IC50 for PI3Kdelta (unknown origin)
How it was run: (§1)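 Ratio of each isoform's HTRF IC50 to the PI3Kδ HTRF IC50. Enzymes were preincubated 15 min with 4-fold compound dilutions in HEPES pH 7.0, MgCl2, DTT buffer. […] PIP2 was 5 µM for δ and 8 µM for α/β/γ. 60 min reaction, then EDTA quench with GRP-1 PH domain/APC/Eu detection. Four-parameter fit.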

Homo sapiens [2] = species on record: Homo sapiens; assay: Selectivity ratio of IC50 for PI3Kbeta (unknown origin) to IC50 for PI3Kdelta (unknown origin); how it was run: as §1
[3] = Clearance in rat liver microsomes at 0.5 uM measured up to 30 mins by LC-MS/MS analysis; assay type: ADME, Microsome; conditions: 0.5 h
How it was run: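 Rat liver microsomes (0.5 mg protein/mL) prewarmed 10 min at 37 °C, started with NADPH regeneration system. Final compound 0.5 μM. Sampled at 0, 3, 6, 12 and 30 min into acetonitrile with internal standard. Peak area ratios by LC–MS/MS fitted to log-linear decline. Clearance scaled by protein concentration, incubation volume and 52.5 mg microsomal protein/g liver.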

[4] = Clearance in mouse liver microsomes at 0.5 uM measured up to 30 mins by LC-MS/MS analysis; assay type: ADME, Microsome; conditions: 0.5 h
[5] = AUC(infinity) in Sprague-Dawley rat at 3 mg/kg, po measured up to 7 hrs by LC-MS/MS analysis; assay type: ADME, organism-based; set-up: dose 3 mg/kg, time infinity, route oral; conditions: in vivo, 7 h
How it was run: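 Male Sprague Dawley rats (n = 2/route), oral dose in DMSO/PEG200/water (5:45:50 v/v/v) at 6 mL/kg. Serial tail-vein bleeds over 0–7 h. Parent compound quantified by LC–MS/MS. Parameters from noncompartmental analysis.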

[6] = Half life in Sprague-Dawley rat at 1 mg/kg, iv by LC-MS/MS analysis; assay type: ADME, organism-based; conditions: in vivo
How it was run: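 Male Sprague Dawley rats (n = 2/route), intravenous dose as a solution in DMSO/PEG200/water (5:45:50 v/v/v) at 2 mL/kg. Serial tail-vein blood sampling over 0–7 h. LC–MS/MS quantification of parent. Noncompartmental analysis.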

[7] = Volume of distribution at steady state in Sprague-Dawley rat at 3 mg/kg, po or 1 mg/kg, iv measured up to 7 hrs by LC-MS/MS analysis; assay type: ADME, organism-based; conditions: in vivo, read-out: Vdss
How it was run: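 Male Sprague Dawley rats, n = 2 per route, were dosed discretely at 3 mg/kg orally or 1 mg/kg intravenously. The dosing solution was DMSO/PEG200/water (5:45:50 v/v/v). Serial tail-vein blood samples were taken over 0–7 h, and parent compound was quantified by LC–MS/MS. Parameters were estimated by noncompartmental analysis.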

Albumin = Albumin (Homo sapiens, UniProt P02768); assay: Binding affinity to human serum albumin by HPLC analysis; assay type: ADME; conditions: read-out: PB (converted)
[8] = AUC(infinity) in Wistar Han rat at 1 mg/kg; assay type: ADME, organism-based; set-up: dose 1 mg/kg, time infinity; conditions: in vivo
[9] = AUC(infinity) in Brown Norway rat acute OVA model of TH2-driven lung inflammation at 9 mg/kg, po pretreated for 30 mins followed by OVA challenge; assay type: ADME, organism-based; set-up: dose 9 mg/kg, route oral, time infinity; conditions: in vivo
How it was run: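 Male Brown Norway rats weighing 250–300 g were sensitised intraperitoneally with 10 μg OVA plus 20 mg Al(OH)₃ in 1 mL on days 1 and 7. On day 21 or 28 they were challenged intratracheally with 0.2 mL OVA under isoflurane. Compound was dosed orally 30 min before challenge. Blood exposure was measured in the same animals, with the 1 h post-dose concentration also recorded.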

[10] = Half life in Brown Norway rat acute OVA model of TH2-driven lung inflammation at 3 mg/kg, po pretreated for 30 mins followed by OVA challenge; assay type: ADME, organism-based; conditions: in vivo
[11] = Drug uptake in Wistar Han rat blood at 1 mg/kg measured 1 hr post dose; assay type: ADME, organism-based; conditions: read-out: Drug uptake
[12] = Drug uptake in blood of Brown Norway rat acute OVA model of TH2-driven lung inflammation at 9 mg/kg, po pretreated for 30 mins followed by OVA challenge measured 1 hr post dose; assay type: ADME, organism-based; conditions: read-out: Drug uptake
How it was run: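 Sensitized Brown Norway rats given oral compound 30 min before intratracheal OVA challenge. Blood concentration taken 1 h after dosing, i.e. 30 min after challenge.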

[13] = biological target: Mitogen-activated protein kinase kinase kinase 5 (Homo sapiens, UniProt Q99683); assay: Inhibition of ASK1 (unknown origin)
Chain of Mitogen-activated protein kinase kinase kinase 5 (Q99683 whole entry): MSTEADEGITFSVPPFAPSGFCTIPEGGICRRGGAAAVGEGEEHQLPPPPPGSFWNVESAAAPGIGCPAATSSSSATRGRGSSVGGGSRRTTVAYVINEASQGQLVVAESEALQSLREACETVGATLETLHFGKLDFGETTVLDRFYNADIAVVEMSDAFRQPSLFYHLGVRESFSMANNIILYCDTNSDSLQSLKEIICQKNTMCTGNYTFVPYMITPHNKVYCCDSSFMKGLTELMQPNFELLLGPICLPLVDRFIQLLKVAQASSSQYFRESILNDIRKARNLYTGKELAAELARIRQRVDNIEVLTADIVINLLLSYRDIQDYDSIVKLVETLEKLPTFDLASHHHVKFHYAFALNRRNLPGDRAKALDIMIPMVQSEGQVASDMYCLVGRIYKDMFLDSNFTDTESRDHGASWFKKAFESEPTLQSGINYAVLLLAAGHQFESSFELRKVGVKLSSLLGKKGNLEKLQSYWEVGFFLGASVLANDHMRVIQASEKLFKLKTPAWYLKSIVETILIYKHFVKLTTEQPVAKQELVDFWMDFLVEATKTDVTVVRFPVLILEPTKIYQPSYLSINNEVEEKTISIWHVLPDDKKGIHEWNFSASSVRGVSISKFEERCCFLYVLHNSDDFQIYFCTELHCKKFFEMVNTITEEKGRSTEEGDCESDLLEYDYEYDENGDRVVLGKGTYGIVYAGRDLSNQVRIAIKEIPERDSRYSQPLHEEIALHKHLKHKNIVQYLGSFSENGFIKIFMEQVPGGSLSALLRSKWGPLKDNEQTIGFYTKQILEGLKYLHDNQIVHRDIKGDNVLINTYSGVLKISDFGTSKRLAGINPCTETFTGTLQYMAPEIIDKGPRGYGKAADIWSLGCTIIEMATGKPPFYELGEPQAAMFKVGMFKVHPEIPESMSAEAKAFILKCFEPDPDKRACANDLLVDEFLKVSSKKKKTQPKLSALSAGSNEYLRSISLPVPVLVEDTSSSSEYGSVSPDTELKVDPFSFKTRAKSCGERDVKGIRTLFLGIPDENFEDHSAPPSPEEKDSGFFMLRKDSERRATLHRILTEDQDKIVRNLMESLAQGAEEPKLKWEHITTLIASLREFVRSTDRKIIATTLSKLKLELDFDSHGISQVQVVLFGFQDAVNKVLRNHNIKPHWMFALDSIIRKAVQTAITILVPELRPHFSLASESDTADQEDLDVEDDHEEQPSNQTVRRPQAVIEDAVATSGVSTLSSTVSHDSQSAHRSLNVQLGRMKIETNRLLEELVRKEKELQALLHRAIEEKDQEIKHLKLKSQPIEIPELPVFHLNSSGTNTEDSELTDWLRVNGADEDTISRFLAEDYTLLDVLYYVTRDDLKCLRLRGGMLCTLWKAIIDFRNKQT

Aurora kinase A = Aurora kinase A (Homo sapiens, UniProt O14965); assay: Inhibition of Aurora A (unknown origin)
[14] = biological target: Tyrosine-protein kinase BTK (Homo sapiens, UniProt Q06187); assay: Inhibition of BTK (unknown origin)
[15] = biological target: Epidermal growth factor receptor (Homo sapiens, UniProt P00533); assay: Inhibition of EGFR (unknown origin)
Chain of Epidermal growth factor receptor (P00533 whole entry): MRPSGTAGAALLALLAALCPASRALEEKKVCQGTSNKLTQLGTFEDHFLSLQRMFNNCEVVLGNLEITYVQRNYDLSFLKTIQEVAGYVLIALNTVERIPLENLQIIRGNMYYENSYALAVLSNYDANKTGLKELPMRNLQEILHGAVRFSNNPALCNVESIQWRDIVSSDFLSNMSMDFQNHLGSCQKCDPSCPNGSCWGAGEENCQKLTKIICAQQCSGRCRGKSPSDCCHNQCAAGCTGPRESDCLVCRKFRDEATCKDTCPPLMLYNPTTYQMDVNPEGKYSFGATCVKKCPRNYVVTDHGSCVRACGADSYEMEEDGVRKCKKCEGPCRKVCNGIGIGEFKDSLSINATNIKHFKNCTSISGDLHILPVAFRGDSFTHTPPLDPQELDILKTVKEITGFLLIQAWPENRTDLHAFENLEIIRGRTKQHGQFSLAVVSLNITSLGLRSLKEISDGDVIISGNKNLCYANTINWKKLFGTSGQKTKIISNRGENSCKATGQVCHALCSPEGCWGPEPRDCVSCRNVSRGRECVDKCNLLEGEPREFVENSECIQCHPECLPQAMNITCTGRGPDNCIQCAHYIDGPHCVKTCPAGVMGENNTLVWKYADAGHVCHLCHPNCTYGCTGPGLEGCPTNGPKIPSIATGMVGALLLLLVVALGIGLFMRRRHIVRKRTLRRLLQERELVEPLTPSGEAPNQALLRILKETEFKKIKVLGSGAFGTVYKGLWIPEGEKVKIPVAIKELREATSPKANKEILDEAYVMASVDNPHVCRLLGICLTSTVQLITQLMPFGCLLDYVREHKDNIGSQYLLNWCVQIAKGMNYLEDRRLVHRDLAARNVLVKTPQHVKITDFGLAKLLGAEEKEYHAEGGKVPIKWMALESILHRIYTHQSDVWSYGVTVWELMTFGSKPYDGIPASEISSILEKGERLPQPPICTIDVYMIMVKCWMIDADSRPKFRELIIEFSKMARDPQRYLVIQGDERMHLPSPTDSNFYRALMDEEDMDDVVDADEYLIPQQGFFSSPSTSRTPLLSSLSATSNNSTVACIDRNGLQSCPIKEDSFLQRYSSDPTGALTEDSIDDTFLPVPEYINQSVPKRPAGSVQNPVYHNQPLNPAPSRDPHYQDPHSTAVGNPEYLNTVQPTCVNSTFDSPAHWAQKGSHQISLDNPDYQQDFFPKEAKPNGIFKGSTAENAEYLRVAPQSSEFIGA

[16] = biological target: Tyrosine-protein kinase ITK/TSK (Homo sapiens, UniProt Q08881); assay: Inhibition of ITK (unknown origin)
Chain of Tyrosine-protein kinase ITK/TSK (Q08881 whole entry): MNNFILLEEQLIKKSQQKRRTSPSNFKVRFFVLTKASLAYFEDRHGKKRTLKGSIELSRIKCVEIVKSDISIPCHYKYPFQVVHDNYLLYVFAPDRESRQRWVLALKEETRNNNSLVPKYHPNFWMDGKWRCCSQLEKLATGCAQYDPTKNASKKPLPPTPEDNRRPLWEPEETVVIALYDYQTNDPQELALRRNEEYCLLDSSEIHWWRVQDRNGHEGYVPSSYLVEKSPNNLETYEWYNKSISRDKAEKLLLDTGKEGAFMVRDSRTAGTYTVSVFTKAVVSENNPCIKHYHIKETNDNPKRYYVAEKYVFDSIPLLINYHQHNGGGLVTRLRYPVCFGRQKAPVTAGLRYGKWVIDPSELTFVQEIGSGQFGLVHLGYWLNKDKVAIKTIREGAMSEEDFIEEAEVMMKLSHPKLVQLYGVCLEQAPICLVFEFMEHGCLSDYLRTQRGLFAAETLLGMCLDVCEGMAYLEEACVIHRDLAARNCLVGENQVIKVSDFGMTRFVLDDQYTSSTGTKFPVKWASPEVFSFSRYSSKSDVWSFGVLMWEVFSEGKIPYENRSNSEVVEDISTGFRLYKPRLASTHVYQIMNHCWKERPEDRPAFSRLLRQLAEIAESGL

[17] = biological target: Tyrosine-protein kinase JAK2 (Homo sapiens, UniProt O60674); assay: Inhibition of JAK2 (unknown origin)
[18] = biological target: Rho-associated protein kinase 1 (Homo sapiens, UniProt Q13464); assay: Inhibition of ROCK1 (unknown origin)
[19] = biological target: Choline/ethanolamine kinase (Homo sapiens, UniProt Q9Y259); assay: Inhibition of CHKB (unknown origin)
Chain of Choline/ethanolamine kinase (Q9Y259 whole entry): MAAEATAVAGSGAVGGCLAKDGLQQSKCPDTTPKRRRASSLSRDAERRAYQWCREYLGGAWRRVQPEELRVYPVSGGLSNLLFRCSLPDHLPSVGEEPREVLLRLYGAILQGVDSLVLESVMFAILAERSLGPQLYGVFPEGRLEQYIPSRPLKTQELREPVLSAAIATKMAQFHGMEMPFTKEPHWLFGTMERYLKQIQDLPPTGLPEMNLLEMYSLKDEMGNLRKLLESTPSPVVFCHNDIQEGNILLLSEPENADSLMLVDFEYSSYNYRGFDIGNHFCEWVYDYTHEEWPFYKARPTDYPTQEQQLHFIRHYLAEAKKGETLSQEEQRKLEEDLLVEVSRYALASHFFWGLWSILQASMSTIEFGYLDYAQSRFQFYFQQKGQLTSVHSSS

Choline kinase alpha = Choline kinase alpha (Homo sapiens, UniProt P35790); assay: Inhibition of choline kinase alpha (unknown origin)
[20] = biological target: Diacylglycerol kinase zeta (Homo sapiens, UniProt Q13574); assay: Inhibition of DAGK zeta (unknown origin)
[21] = biological target: Serine/threonine-protein kinase mTOR (Homo sapiens, UniProt P42345); assay: Inhibition of FRAP1 (unknown origin)
[22] = biological target: Phosphatidylinositol 4-kinase type 2-alpha (Homo sapiens, UniProt Q9BTU6); assay: Inhibition of PI4K2A (unknown origin)
Chain of Phosphatidylinositol 4-kinase type 2-alpha (Q9BTU6 whole entry, the tested form may be a part): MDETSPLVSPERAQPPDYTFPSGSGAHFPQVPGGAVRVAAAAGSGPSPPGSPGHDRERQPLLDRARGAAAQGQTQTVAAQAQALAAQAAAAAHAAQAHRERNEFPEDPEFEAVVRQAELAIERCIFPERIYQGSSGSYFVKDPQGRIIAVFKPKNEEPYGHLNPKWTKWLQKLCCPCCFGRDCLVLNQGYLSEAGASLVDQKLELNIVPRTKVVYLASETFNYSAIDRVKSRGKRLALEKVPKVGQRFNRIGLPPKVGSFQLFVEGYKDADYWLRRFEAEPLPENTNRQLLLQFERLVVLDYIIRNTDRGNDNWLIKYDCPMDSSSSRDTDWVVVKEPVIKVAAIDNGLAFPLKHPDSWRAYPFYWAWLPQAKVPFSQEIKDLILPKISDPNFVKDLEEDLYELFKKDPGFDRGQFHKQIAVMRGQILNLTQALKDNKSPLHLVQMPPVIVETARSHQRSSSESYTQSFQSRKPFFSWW

[23] = biological target: Phosphatidylinositol 4-phosphate 3-kinase C2 domain-containing subunit beta (Homo sapiens, UniProt O00750); assay: Inhibition of PIK3C2B (unknown origin)
[24] = biological target: Phosphatidylinositol 5-phosphate 4-kinase type-2 alpha (Homo sapiens, UniProt P48426); assay: Inhibition of PIP4K2A (unknown origin)
Sphingosine kinase 1 = Sphingosine kinase 1 (Homo sapiens, UniProt Q9NYA1); assay: Inhibition of SPHK1 (unknown origin)
[25] = biological target: Mitogen-activated protein kinase 14 (Homo sapiens, UniProt Q16539); assay: Inhibition of P38alpha (unknown origin)
[26] = biological target: 3',5'-cyclic-AMP phosphodiesterase 4B (Homo sapiens, UniProt Q07343); assay: Inhibition of PDE4B (unknown origin)
[27] = biological target: Phosphatidylinositol 4-kinase beta (Homo sapiens, UniProt Q9UBF8); assay: Inhibition of PIK4B (unknown origin)
Chain of Phosphatidylinositol 4-kinase beta (Q9UBF8 whole entry): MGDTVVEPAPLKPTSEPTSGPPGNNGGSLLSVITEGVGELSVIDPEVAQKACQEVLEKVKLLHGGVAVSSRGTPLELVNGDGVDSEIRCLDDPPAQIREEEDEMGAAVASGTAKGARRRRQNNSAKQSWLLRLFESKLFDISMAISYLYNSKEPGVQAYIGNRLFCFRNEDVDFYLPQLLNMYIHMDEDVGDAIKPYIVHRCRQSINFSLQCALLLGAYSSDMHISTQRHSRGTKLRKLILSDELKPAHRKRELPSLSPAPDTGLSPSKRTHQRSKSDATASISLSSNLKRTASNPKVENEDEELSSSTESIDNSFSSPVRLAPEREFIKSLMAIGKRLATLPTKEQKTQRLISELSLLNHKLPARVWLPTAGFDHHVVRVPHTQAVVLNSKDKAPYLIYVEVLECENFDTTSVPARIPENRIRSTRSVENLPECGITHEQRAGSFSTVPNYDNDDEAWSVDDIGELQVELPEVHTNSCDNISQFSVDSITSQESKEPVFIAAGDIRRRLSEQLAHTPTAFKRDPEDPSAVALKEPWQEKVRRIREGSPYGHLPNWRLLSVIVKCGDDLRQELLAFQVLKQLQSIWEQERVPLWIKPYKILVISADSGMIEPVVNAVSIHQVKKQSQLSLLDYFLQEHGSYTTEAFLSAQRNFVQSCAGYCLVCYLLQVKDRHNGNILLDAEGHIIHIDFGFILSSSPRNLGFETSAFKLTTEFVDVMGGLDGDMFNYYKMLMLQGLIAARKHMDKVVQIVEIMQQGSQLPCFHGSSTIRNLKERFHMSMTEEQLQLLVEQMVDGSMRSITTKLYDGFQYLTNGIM

[28] = Fraction unbound in Brown Norway rat acute OVA model of TH2-driven lung inflammation at 3 mg/kg, po pretreated for 30 mins followed by OVA challenge measured 1 hr post dose by HPLC analysis; assay type: ADME, organism-based; conditions: in vivo
How it was run: (§2)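 Unbound concentration at 1 h post-dose estimated by an internal algorithm from binding to HPLC columns coated with HSA and α-glycoprotein.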

[29] = Fraction unbound in Brown Norway rat acute OVA model of TH2-driven lung inflammation at 9 mg/kg, po pretreated for 30 mins followed by OVA challenge measured 1 hr post dose by HPLC analysis; assay type: ADME, organism-based; conditions: in vivo; how it was run: as §2

Compound: COc1ncc(-c2cc3c(c(NC(=O)CN4CCOCC4)c2)COC3)cc1NS(C)(=O)=O
- Ratio IC50 (Homo sapiens [1]): 25
- Ratio IC50 (Homo sapiens [2]): 63
- CLH [3]: < 0.5 mL/min/g
- CLH [4]: < 0.5 mL/min/g
- AUC [5]: 673 ng·h/mL
- half-life [6]: 1.3 h
- Vd [7]: 1.1 L/kg
- fraction unbound (Albumin): 0.36
- AUC(0-inf) [8]: 673 ng·h/mL
- AUC(0-inf) [9]: 2620 ng·h/mL
- half-life [10]: 10.6 h
- concentration at 1 h [11]: 520 nM
- concentration at 1 h [12]: 1270 nM
- IC50 [13]: > 10 µM
- IC50 (Aurora kinase A): > 10 µM
- IC50 [14]: > 10 µM
- IC50 [15]: > 10 µM
- IC50 [16]: > 10 µM
- IC50 [17]: > 10 µM
- IC50 [18]: > 10 µM
- IC50 [19]: > 10 µM
- IC50 (Choline kinase alpha): > 10 µM
- IC50 [20]: > 10 µM
- IC50 [21]: > 10 µM
- IC50 [22]: > 10 µM
- IC50 [23]: > 10 µM
- IC50 [24]: > 10 µM
- IC50 (Sphingosine kinase 1): > 10 µM
- IC50 [25]: > 10 µM
- IC50 [26]: > 10 µM
- IC50 [27]: > 10 µM
- Drug uptake(free) [28]: 0.032 µM
- Drug uptake(free) [29]: 0.22 µM
